Ten compounds from ChEMBL document CHEMBL3352173, “Optimization of pyrrolamide topoisomerase II inhibitors toward identification of an antibacterial clinical candidate (AZD5099)” (J Med Chem, 2014) can be followed below.

Converted amounts (≈) assume the structure as drawn. Bounds are passed on as bounds.

Usually IC50 stands for the point on the concentration scale where inhibition reaches its midpoint. A higher IC50 goes with lower potency. One may read the logD as lipophilicity at a set pH, counting ionised and neutral species. Read a low logD as a more hydrophilic compound. Broadly, the fraction unbound is free concentration divided by total concentration. A lower fraction unbound goes with little free substance. A word on the solubility: it is the dissolved amount per volume that the medium holds.

One data set concerns Haemophilus influenzae. Nature of the data set: Antimicrobial activity against Haemophilus influenzae by broth microdilution/CLSI method. It is filed as functional. The note with it: Haemophilus influenzae; read-out: MIC.
A further data set concerns the target DNA gyrase subunit B (Staphylococcus aureus, UniProt P0A0K8). As to the kind of experiment: Inhibition of ATPase activity of Staphylococcus aureus GyrB. Summed up: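 IC50 was determined against S. aureus GyrB in the routine screening assay. The enzyme concentration limits resolution below 10 nM.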
The test system of a further data set is Streptococcus pneumoniae. As to the kind of experiment: Antibacterial activity against Streptococcus pneumoniae by broth microdilution/CLSI method. It is filed as functional. A general note: Broth dilution looks for growth in wells or tubes with falling amounts of substance.
Data set [1] deals with Staphylococcus aureus. Nature of the data set: Antimicrobial activity against methicillin-sensitive Staphylococcus aureus by broth microdilution/CLSI method. The data set is classed as functional.
Data set [2] concerns Staphylococcus aureus. Nature of the data set: Antimicrobial activity against methicillin, quinolone-resistant Staphylococcus aureus by broth microdilution/CLSI method. The data set is classed as functional. The following applies: Staphylococcus aureus; read-out: MIC.
The subject of a further data set is Moraxella catarrhalis. As to the kind of experiment: Antimicrobial activity against Moraxella catarrhalis by broth microdilution/CLSI method. It is filed as functional.
Data set [3] concerns Escherichia coli. Nature of the data set: Antimicrobial activity against wild-type Escherichia coli Eco523 by broth microdilution/CLSI method. It is filed as functional. The following applies: Escherichia coli, Eco523; read-out: MIC.
Data set [4] relates to Escherichia coli. As to the kind of experiment: Antimicrobial activity against Escherichia coli tolC- by broth microdilution/CLSI method. The data set is classed as functional. The following applies: Escherichia coli; read-out: MIC.
Another data set relates to Streptococcus pyogenes. As to the kind of experiment: Antimicrobial activity against Streptococcus pyogenes by broth microdilution/CLSI method. It is filed as functional.
Data set [5] in a line: Octanol-phosphate buffer distribution coefficient, log D of the compound at pH 7.4 by shake flask method. It is filed as physicochemical.
A short description of data set [6]: Percentage unbound in human plasma. It is filed as ADME, cell-free.
Data set [7] can be described thus: Solubility of the compound. It is filed as physicochemical.
The mark [8] stands for this setting: Streptococcus pneumoniae, read-out: MIC.
Setting [9] is: Staphylococcus aureus, read-out: MIC.
Where [10] appears, read: Moraxella catarrhalis, read-out: MIC.

Sequence of DNA gyrase subunit B (P0A0K8 whole entry): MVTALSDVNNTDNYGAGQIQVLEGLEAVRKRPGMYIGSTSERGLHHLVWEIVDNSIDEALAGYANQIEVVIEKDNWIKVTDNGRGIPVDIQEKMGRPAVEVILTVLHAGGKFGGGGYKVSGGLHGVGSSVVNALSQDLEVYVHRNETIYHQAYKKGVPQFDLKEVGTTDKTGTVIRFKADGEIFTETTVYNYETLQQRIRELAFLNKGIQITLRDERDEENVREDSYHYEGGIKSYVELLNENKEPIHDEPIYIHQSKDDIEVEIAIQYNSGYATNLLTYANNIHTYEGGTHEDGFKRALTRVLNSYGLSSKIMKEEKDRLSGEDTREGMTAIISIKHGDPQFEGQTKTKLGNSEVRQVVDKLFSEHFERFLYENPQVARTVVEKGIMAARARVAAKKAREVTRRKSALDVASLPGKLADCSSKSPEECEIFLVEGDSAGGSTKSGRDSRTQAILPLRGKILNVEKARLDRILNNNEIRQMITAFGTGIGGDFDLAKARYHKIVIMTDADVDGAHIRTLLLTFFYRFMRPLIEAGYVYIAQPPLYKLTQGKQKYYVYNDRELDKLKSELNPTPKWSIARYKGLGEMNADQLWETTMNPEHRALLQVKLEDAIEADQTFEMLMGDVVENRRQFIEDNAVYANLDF

For `CO[C@@H]1CN(c2ncc(C(=O)O)s2)CC[C@H]1NC(=O)c1[nH]c(C)c(Cl)c1Cl`, the MIC is 16 µg/mL (≈ 36.9 µM) in the data set on Haemophilus influenzae; 8 µg/mL (≈ 18.5 µM) in the data set on Streptococcus pneumoniae (setting [8]); greater than 64 µg/mL in the data set with Staphylococcus aureus [1] (setting [9]); greater than 64 µg/mL with Staphylococcus aureus [2]; 2 µg/mL (≈ 4.62 µM) with Moraxella catarrhalis (setting [10]); greater than 64 µg/mL in the data set with Escherichia coli [3]. The MIC with Escherichia coli [4] was found to be 2 µg/mL (≈ 4.62 µM). This compound registered an IC50 at DNA gyrase subunit B of 110 nM.
With `COC1(OC)CN(c2ncc(C(=O)O)s2)CC[C@H]1NC(=O)c1[nH]c(C)c(Cl)c1Cl`, the MIC amounted to 1 µg/mL (≈ 2.16 µM) in the data set on Haemophilus influenzae; 0.13 µg/mL (≈ 0.281 µM) in the data set with Streptococcus pneumoniae (setting [8]); 0.25 µg/mL (≈ 0.54 µM) with Streptococcus pyogenes; 2 µg/mL (≈ 4.32 µM) in the data set with Staphylococcus aureus [1] (setting [9]); 2 µg/mL (≈ 4.32 µM) in the data set with Staphylococcus aureus [2]; 0.5 µg/mL (≈ 1.08 µM) with Moraxella catarrhalis (setting [10]). For the same compound, the MIC is greater than 64 µg/mL with Escherichia coli [3] and 0.5 µg/mL (≈ 1.08 µM) in the data set on Escherichia coli [4]. The same compound registered an IC50 at DNA gyrase subunit B of 14 nM. In [5], this compound came in with a logD of 0.24. This compound yielded a fraction unbound in data set [6] of 0.018. Further, the solubility in [7] is greater than 1000 µM.
For `Cc1[nH]c(C(=O)N[C@@H]2CCN(c3ncc(C(=O)O)s3)CC23OCC2(CC2)CO3)c(Cl)c1Cl`, the MIC was 0.13 µg/mL (≈ 0.259 µM) in the data set on Haemophilus influenzae; less than 0.063 µg/mL in the data set on Streptococcus pneumoniae (setting [8]); less than 0.063 µg/mL in the data set on Streptococcus pyogenes; 0.5 µg/mL (≈ 0.997 µM) with Staphylococcus aureus [1] (setting [9]); 0.5 µg/mL (≈ 0.997 µM) in the data set on Staphylococcus aureus [2]; less than 0.063 µg/mL with Moraxella catarrhalis (setting [10]). The MIC was greater than 64 µg/mL in the data set on Escherichia coli [3] and 1 µg/mL (≈ 1.99 µM) in the data set on Escherichia coli [4]. This compound also registered an IC50 against DNA gyrase subunit B of less than 10 nM. Moreover, the logD in [5] was 0.88. In data set [6], this compound returned a fraction unbound of 0.012. In [7], this compound had a solubility greater than 1000 µM.
For `Cc1[nH]c(C(=O)N[C@@H]2CCN(c3ncc(C(=O)O)s3)C[C@@H]2F)c(Cl)c1Cl`, the MIC was found to be 0.3 µg/mL (≈ 0.712 µM) with Haemophilus influenzae; 0.078 µg/mL (≈ 0.185 µM) in the data set with Streptococcus pneumoniae (setting [8]); 0.092 µg/mL (≈ 0.218 µM) with Streptococcus pyogenes; 1.3 µg/mL (≈ 3.09 µM) with Staphylococcus aureus [1] (setting [9]); 2.2 µg/mL (≈ 5.22 µM) in the data set with Staphylococcus aureus [2]; 0.046 µg/mL (≈ 0.109 µM) with Moraxella catarrhalis (setting [10]). The values for the MIC in the data set with Escherichia coli [3] and in the data set on Escherichia coli [4] were greater than 64 µg/mL and 0.081 µg/mL (≈ 0.192 µM), respectively. The IC50 on DNA gyrase subunit B is less than 10 nM.
As for `CO[C@@H]1CN(c2ncc(C(=O)O)s2)CC[C@@H]1NC(=O)c1[nH]c(C)c(Cl)c1Cl`, the MIC in the data set with Haemophilus influenzae is 16 µg/mL (≈ 36.9 µM); in the data set with Streptococcus pneumoniae (setting [8]), 1 µg/mL (≈ 2.31 µM); in the data set with Staphylococcus aureus [1] (setting [9]) it was 32 µg/mL (≈ 73.8 µM); in the data set with Staphylococcus aureus [2], 32 µg/mL (≈ 73.8 µM); in the data set on Moraxella catarrhalis (setting [10]) it was 2 µg/mL (≈ 4.62 µM); in the data set on Escherichia coli [3] it was greater than 64 µg/mL. For the same compound, the MIC in the data set on Escherichia coli [4] came out at 8 µg/mL (≈ 18.5 µM). This compound also came in with a 50% inhibitory concentration (IC50) on DNA gyrase subunit B of 140 nM.
Take `Cc1[nH]c(C(=O)N[C@@H]2CCN(c3ncc(C(=O)O)s3)C[C@@H]2CO)c(Cl)c1Cl` (racemic): the MIC was 16 µg/mL (≈ 36.9 µM) with Haemophilus influenzae; 8 µg/mL (≈ 18.5 µM) in the data set on Streptococcus pneumoniae (setting [8]); greater than 64 µg/mL with Staphylococcus aureus [1] (setting [9]); 64 µg/mL (≈ 148 µM) with Staphylococcus aureus [2]; 1 µg/mL (≈ 2.31 µM) in the data set on Moraxella catarrhalis (setting [10]); greater than 64 µg/mL with Escherichia coli [3]. Besides, the MIC in the data set with Escherichia coli [4] turned out to be 1 µg/mL (≈ 2.31 µM). Also, the midpoint of inhibition at DNA gyrase subunit B, the IC50, lay at 18 nM. In data set [5], the log distribution coefficient (logD) was -0.42.
As for `Cc1[nH]c(C(=O)N[C@@H]2CCN(c3ncc(C(=O)O)s3)C[C@@H]2C)c(Cl)c1Cl` (racemic), the MIC was 2 µg/mL (≈ 4.79 µM) with Haemophilus influenzae; 0.5 µg/mL (≈ 1.2 µM) with Streptococcus pneumoniae (setting [8]); 4 µg/mL (≈ 9.59 µM) in the data set with Staphylococcus aureus [1] (setting [9]); 4 µg/mL (≈ 9.59 µM) in the data set with Staphylococcus aureus [2]; 0.5 µg/mL (≈ 1.2 µM) with Moraxella catarrhalis (setting [10]); greater than 8 µg/mL with Escherichia coli [3]. Besides, the MIC in the data set on Escherichia coli [4] is 0.5 µg/mL (≈ 1.2 µM). The compound also gave an IC50 at DNA gyrase subunit B of 14 nM. In data set [5], this compound registered a logD of 0.54. The same compound showed a fraction unbound in [6] of 0.023.
Consider `COCCO[C@H]1CN(c2ncc(C(=O)O)s2)CC[C@H]1NC(=O)c1[nH]c(C)c(Cl)c1Cl` (racemic), for which the MIC in the data set on Haemophilus influenzae is 8 µg/mL (≈ 16.8 µM); in the data set with Streptococcus pneumoniae (setting [8]), 0.5 µg/mL (≈ 1.05 µM); with Staphylococcus aureus [1] (setting [9]) it was greater than 8 µg/mL; with Moraxella catarrhalis (setting [10]) it was 1 µg/mL (≈ 2.09 µM); in the data set with Escherichia coli [3] it was greater than 8 µg/mL; with Escherichia coli [4], 2 µg/mL (≈ 4.19 µM). Further, on DNA gyrase subunit B, the 50% inhibitory concentration (IC50) was less than 10 nM. This compound also displayed a logD in data set [5] of 0.06. In [6], the fraction unbound came out at 0.094.
Turning to `CO[C@H]1CN(c2ncc(C(=O)O)s2)CC[C@H]1NC(=O)c1[nH]c(C)c(Cl)c1Cl` (relative stereo), the MIC with Haemophilus influenzae is 0.3 µg/mL (≈ 0.692 µM); against Streptococcus pneumoniae, 0.063 µg/mL (≈ 0.145 µM); against Staphylococcus aureus [1] it was 1 µg/mL (≈ 2.31 µM); with Staphylococcus aureus [2] it was 1 µg/mL (≈ 2.31 µM); in the data set with Moraxella catarrhalis it was 0.076 µg/mL (≈ 0.175 µM); in the data set with Escherichia coli [3], greater than 64 µg/mL. Moreover, in the data set on Escherichia coli [4], the MIC is 0.35 µg/mL (≈ 0.808 µM). In addition, on DNA gyrase subunit B, the IC50 is less than 10 nM.
Turning to `CO[C@H]1CN(c2nc(-c3ccn[nH]3)c(C(=O)O)s2)CC[C@H]1NC(=O)c1[nH]c(C)c(Cl)c1Cl`, the MIC with Haemophilus influenzae was 0.5 µg/mL (≈ 1 µM); in the data set on Streptococcus pneumoniae (setting [8]), less than 0.06 µg/mL; with Streptococcus pyogenes, less than 0.06 µg/mL; with Staphylococcus aureus [1] (setting [9]), 0.5 µg/mL (≈ 1 µM); with Staphylococcus aureus [2] it was 0.17 µg/mL (≈ 0.34 µM); in the data set on Moraxella catarrhalis (setting [10]), less than 0.06 µg/mL. Moreover, the MIC came to 64 µg/mL (≈ 128 µM) in the data set with Escherichia coli [3] and 0.18 µg/mL (≈ 0.36 µM) with Escherichia coli [4]. The compound also gave an IC50 at DNA gyrase subunit B of less than 10 nM. In data set [5], this compound yielded a logD of 1.7. Further, the solubility in data set [7] turned out to be 740 µM (≈ 370 µg/mL).
